Data taken from ChEMBL document CHEMBL1765072, “Inhibition of amyloidogenesis by nonsteroidal anti-inflammatory drugs and their hybrid nitrates” (J Med Chem, 2011).
Calls of active or inactive are those of the source. The rule behind the calls is not given here.

Experiments:
[1] = Cytotoxicity against mouse RAW264.7 cells assessed as cell viability at 10 uM after 24 hrs by MTT assay relative to control; type: cell-based; conditions: read-out: Activity
How it was run: (§1)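 RAW 264.7 cells given 0.5 mg/ml MTT in medium for 4 h, washed with PBS; formazan dissolved in DMSO, shaken 30 min, absorbance read at 570 nm against a 630 nm reference. Viability expressed relative to DMSO control.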

[2] = tested on: N2a (Mus musculus); assay: Cytotoxicity against mouse N2a/APPsw cells assessed as cell viability at 1 uM after 24 hrs by MTT assay relative to control
[3] = tested on: N2a; assay: Antiamyloidogenic activity in mouse N2A cells transfected with human APP Swedish mutant assessed as amyloid beta (1 to 42) level at 1 uM after 24 hrs by ELISA relative to control
[4] = tested on: RAW264.7; assay: Antiinflammatory activity against mouse RAW264.7 cells assessed as LPS-induced nitrate production at 10 uM treated 30 mins before LPS challenge measured after 24 hrs by Griess reagent method relative to control
[5] = Cytotoxicity against mouse RAW264.7 cells assessed as cell viability at 100 uM after 24 hrs by MTT assay relative to control; type: cell-based; conditions: read-out: Activity; how it was run: as §1
[6] = tested on: RAW264.7; assay: Antiinflammatory activity against mouse RAW264.7 cells assessed as LPS-induced nitrate production at 100 uM treated 30 mins before LPS challenge measured after 24 hrs by Griess reagent method relative to control
[7] = tested on: N2a; assay: Antiamyloidogenic activity in mouse N2A cells transfected with human APP Swedish mutant assessed as reduction of amyloid beta (1 to 42) level at 0.5 uM after 24 hrs by ELISA; type: functional, cell-based
How it was run: (§2)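 N2a/APPsw cells (25 × 10⁴/well, plated 24 h prior) washed with PBS and treated with drug in DMEM with 0.2 % FBS for 24 h. Supernatant got NaN₃ (0.01 % final) and protease inhibitors, was centrifuged, and Aβ1–42 was measured by human sandwich ELISA. Values normalized to DMSO vehicle; mean and s.e.m., at least 4 experiments on separate passages.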

[8] = tested on: N2a; assay: Antiamyloidogenic activity in mouse N2A cells transfected with human APP Swedish mutant assessed as increase of amyloid beta (1 to 42) level at 100 uM after 24 hrs by ELISA; type: functional, cell-based
[9] = tested on: N2a; assay: Antiamyloidogenic activity in mouse N2A cells transfected with human APP Swedish mutant assessed as increase of amyloid beta (1 to 42)/(1 to 40) ratio at 100 uM after 24 hrs by ELISA; type: functional, cell-based
[10] = tested on: N2a; assay: Antiamyloidogenic activity in mouse N2A cells transfected with human APP Swedish mutant assessed as increase of amyloid beta (1 to 40) level at 100 uM after 24 hrs by ELISA; type: functional, cell-based
[11] = tested on: N2a; assay: Antiamyloidogenic activity in mouse N2A cells assessed as degradation of amyloid beta (1 to 42) level at 100 uM treated 24 hrs before amyloid beta (1 to 42) challenge measured after 8 hrs by MALDI/TOF analysis; type: functional, cell-based
How it was run: (§3)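 Wild-type N2a cells were plated at 100 × 10⁴ cells/well, PBS-washed, and drug-treated in DMEM with 0.2 % FBS. Conditioned medium was collected after 24 h per the legend (18 h per the methods), given NaN₃, spun at 10,000 g, added to an Aβ1–40 + Aβ1–42 mixture, and incubated 8 h at 37 °C. Samples were then given protease inhibitors, spiked with Aβ1–43, and analysed by 4G8/6E10 IP-MALDI-TOF. Values were normalised to cell-free media control; mean and s.d.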

[12] = tested on: N2a; assay: Antiamyloidogenic activity in mouse N2A cells assessed as degradation of amyloid beta (1 to 40) level at 100 uM treated 24 hrs before amyloid beta (1 to 40) challenge measured after 8 hrs by MALDI/TOF analysis; type: functional, cell-based; how it was run: as §3
[13] = tested on: N2a; assay: Antiamyloidogenic activity in mouse N2A cells assessed as reduction of amyloid beta (1 to 42)/(1 to 40) ratio at 100 uM treated 24 hrs before amyloid beta (1 to 42)/(1 to 40) challenge measured after 8 hrs by MALDI/TOF analysis; type: functional, cell-based; how it was run: as §3
[14] = tested on: N2a; assay: Antiamyloidogenic activity in mouse N2A cells transfected with human APP Swedish mutant assessed as reduction of amyloid beta (1 to 42) level at 100 uM after 24 hrs by ELISA; type: functional, cell-based
[15] = tested on: N2a; assay: Antiamyloidogenic activity in mouse N2A cells transfected with human APP Swedish mutant assessed as increase of amyloid beta (1 to 37) level at 100 uM after 24 hrs by ELISA; type: functional, cell-based
[16] = tested on: N2a; assay: Antiamyloidogenic activity in mouse N2A cells transfected with human APP Swedish mutant assessed as reduction of amyloid beta (1 to 42) level at 10 uM after 24 hrs by ELISA; type: functional, cell-based; how it was run: as §2
[17] = tested on: N2a; assay: Antiamyloidogenic activity in mouse N2A cells transfected with human APP Swedish mutant assessed as increase of amyloid beta (1 to 37) level at 10 uM after 24 hrs by ELISA; type: functional, cell-based; conditions: in the assay text read “immunoprecipitation MALDI-TOF” for “ELISA”
How it was run: (§4)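 N2a cells stably expressing Swedish-mutant human APP, 1 × 10⁶ cells/well, drug-treated 24 h in DMEM with 0.2 % FBS without G418. Conditioned media got NaN₃, protease inhibitors and a ~1 ng/mL Aβ1–43 internal standard, then biotinylated 4G8/6E10 immunoprecipitation and linear-positive MALDI-TOF. Peak heights were normalized to Aβ1–43, then to DMSO control.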

[18] = tested on: N2a; assay: Antiamyloidogenic activity in mouse N2A cells transfected with human APP Swedish mutant assessed as increase of amyloid beta (1 to 38) level at 10 uM after 24 hrs by ELISA; type: functional, cell-based; conditions: in the assay text read “immunoprecipitation MALDI-TOF” for “ELISA”; how it was run: as §4

Structure (SMILES)	viability at 24 h, 10 µM [1]	viability at 24 h, 1 µM [2]	level, % of control at 1 µM [3]	level, % of control at 10 µM [4]	further results
O=C(O)C(O)c1ccc(-c2ccccc2)c(F)c1 (centres undefined)	89.1%	101%	82.5%	59%	
CCNC(=O)CC1=C/C(=C/c2ccc(SC)cc2)c2ccc(F)cc21	104%		95.7%	80.4%	
O=C(OCCO[N+](=O)[O-])C1(c2ccc(-c3ccc(C(F)(F)F)cc3)c(F)c2)CC1					viability at 24 h, 100 µM [5]: 128%; level, % of control at 100 µM [6]: 42.8%
O=C(O)C(F)c1ccc(-c2ccccc2)c(F)c1 (centres undefined)	92.7%	98.7%	91.8%	81.5%	
N#CC(F)(F)c1ccc(-c2ccc(F)cc2)c(F)c1	98.2%	98.2%	125%	75.7%	
O=C(O)C1(c2ccc(-c3ccc(F)cc3)c(F)c2)CC1	102%	102%	90.4%	86.4%	
O=C(O)C1(c2ccc(-c3ccc(C(F)(F)F)cc3)c(F)c2)CC1		97.2%	99.3%		viability at 24 h, 100 µM [5]: 102%; level, % of control at 100 µM [6]: 62.4%
CCC(CC)(C(=O)O)c1ccc(-c2ccccc2)c(F)c1		95.5%	124%		
COc1ccc2c(c1)c(CC(=O)NCCc1cccnc1)c(C)n2C(=O)c1ccc(Cl)cc1	95.6%		135%	100%	
CCC(C#N)(CC)c1ccc(-c2cccc3ccccc23)c(F)c1	107%	91.6%	105%	91.3%	
COc1ccc2c(c1)c(CC(=O)Nc1ccc(Cl)cc1)c(C)n2C(=O)c1ccc(Cl)cc1	92.2%		295%	68.6%	
O=C(O)C1(c2ccc(-c3ccccc3)c(F)c2)CC1		103%	69.5%		viability at 24 h, 100 µM [5]: 101%; level, % of control at 100 µM [6]: 60.7%
COc1ccc2c(c1)c(CC(=O)O)cn2C(=O)c1ccc(Cl)cc1	97.9%		102%	65.9%	
N#CC(F)c1ccc(-c2ccccc2)c(F)c1 (centres undefined)		93.1%	65.6%		
CC(F)(C(=O)O)c1ccc(-c2ccccc2)c(F)c1 (centres undefined)	99.7%	101%	98.8%	80.8%	
O=C(O)C(O)c1ccc(-c2ccc(F)cc2)c(F)c1 (centres undefined)	102%	99.7%	106%	76.3%	
N#CC(F)c1ccc(-c2ccc(F)cc2)c(F)c1 (centres undefined)	84.5%	69.4%		65.3%	
CSc1ccc(/C=C2/C(C)=C(CC(=O)O)c3cc(F)ccc32)cc1 [SULINDAC SULFIDE]			82.6%		

Structure (SMILES)	viability at 24 h, 10 µM [1]	viability at 24 h, 1 µM [2]	level, % of control at 1 µM [3]	level, % of control at 10 µM [4]	further results
O=C(OCCO[N+](=O)[O-])C1(c2ccc(-c3ccccc3)c(F)c2)CC1					viability at 24 h, 100 µM [5]: 113%; inhibition [7]: Active; level, % of control at 100 µM [6]: 47.3%
CSc1ccc(/C=C2/C=C(CC(=O)NCc3ccccc3)c3cc(F)ccc32)cc1	100%		94.5%	58.4%	
O=C(O)C1(c2ccc(-c3ccc(Cl)c(Cl)c3)c(F)c2)CC1			125%		viability at 24 h, 100 µM [5]: 19.1%
O=C(OCCBr)C1(c2ccc(-c3ccc(Cl)c(Cl)c3)c(F)c2)CC1					Activity [8]: Active; Activity [9]: Active; viability at 24 h, 100 µM [5]: 114%; Activity [10]: Active; level, % of control at 100 µM [6]: 27.8%
CC(C(=O)O)c1ccc(-c2ccccc2)c(F)c1 (centres undefined) [FLURBIPROFEN]			86.6%	80.7%	Activity [11]: Active; Activity [12]: Active; Activity [13]: Active; viability at 24 h, 100 µM [5]: 10.9%; inhibition [14]: Active; Activity [15]: Active; level, % of control at 100 µM [6]: 69.1%
O=C(OCCBr)C1(c2ccc(-c3ccccc3)c(F)c2)CC1					viability at 24 h, 100 µM [5]: 109%; level, % of control at 100 µM [6]: 18.9%
O=C(OCCBr)C1(c2ccc(-c3ccc(C(F)(F)F)cc3)c(F)c2)CC1					viability at 24 h, 100 µM [5]: 113%; level, % of control at 100 µM [6]: 14.7%
O=C(O)CC1=C/C(=C/c2ccc(C(F)(F)F)cc2)c2ccc(F)cc21	100%		91%	29.2%	
CC1=C(CC(=O)O)c2cc(F)ccc2/C1=C\c1ccc([S+](C)[O-])cc1 (centres undefined)	104%		100%	85.7%	inhibition [16]: Active; Activity [17]: Active; Activity [18]: Active
NC(=O)C(F)(F)c1ccc(-c2ccc(F)cc2)c(F)c1	98.8%	95.9%	109%	84.1%	
NC(=O)C(F)c1ccc(-c2ccc(F)cc2)c(F)c1 (centres undefined)	90.6%	69.1%		74.7%	
NC(=O)C(F)(F)c1ccc(-c2ccccc2)c(F)c1	100%	102%	115%	82.2%	
O=C(O)CC1=C/C(=C/c2ccc(SC(F)(F)F)cc2)c2ccc(F)cc21	104%		99.4%	1.7%	
CCC(C#N)(CC)c1ccc(-c2ccccc2)c(F)c1		97.3%	125%		
O=C(OCCO[N+](=O)[O-])C1(c2ccc(-c3ccc(Cl)c(Cl)c3)c(F)c2)CC1					viability at 24 h, 100 µM [5]: 135%; level, % of control at 100 µM [6]: 40%
COc1ccc2c(c1)c(CNCCO)c(C)n2C(=O)c1ccc(Cl)cc1	100%		118%	52.5%	
NC(=O)C(F)c1ccc(-c2ccccc2)c(F)c1 (centres undefined)		103%	101%		
C[S+]([O-])c1ccc(/C=C2/C=C(CC(=O)O)c3cc(F)ccc32)cc1 (centres undefined)	104%		95%	91.6%	
